MC4R ag barr: activates human MC4R beta-arrestin recruitment; AID 540308; P32245; activation, % at 8.9 µM; U2OS MC4R beta-arrestin complementation, luminescence; percent of melanotan II response, DMSO zero; actives 0.98% (n = 360,000);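 active means activation above a per-plate cutoff, the mean activation of sample wells on that plate plus 3 SD, cut at about 8% in these data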
Target sequence (P32245 whole entry, looked up): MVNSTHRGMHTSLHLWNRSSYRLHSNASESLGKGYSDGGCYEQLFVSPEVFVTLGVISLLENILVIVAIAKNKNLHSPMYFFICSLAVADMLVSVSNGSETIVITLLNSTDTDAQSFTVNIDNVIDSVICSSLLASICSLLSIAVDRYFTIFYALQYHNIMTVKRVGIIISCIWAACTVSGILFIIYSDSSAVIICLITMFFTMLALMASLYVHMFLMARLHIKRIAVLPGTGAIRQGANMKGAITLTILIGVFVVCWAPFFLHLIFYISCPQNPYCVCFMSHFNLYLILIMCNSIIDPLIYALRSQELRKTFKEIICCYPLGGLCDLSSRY
Bfl-1 A1 inh: inhibitors of the anti-apoptotic protein A1, read as caspase activation | MEF A1-2A-BIM cells, Caspase-Glo 3/7 luminescence, 3 h; percent of clofoctol response, vehicle zero | actives 0.066% (n = 330,000) | caspase activation, % (concentration not given with the values);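 active means over half of replicate activation scores above 10%, or exactly half above 10 with the replicate mean above 10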
NALP1 inh: inhibitors of NALP1 inflammasome in yeast | S. cerevisiae NALP1/ASC/caspase-1 growth, X-gal OD620, 72 h | inhibition, % at 10 µM | actives 0.61% (n = 280,000) | AID 2071; in the data active means inhibition mostly above about 24%, no sharp cut-off; inactive means mostly below about 32%
NLRP3 yeast inh: NALP3 inhibition in yeast; Yeast reconstituted NLRP3/ASC/caspase-1, beta-gal luminescence, 24 h; AID 2825; inhibition, % at 10 µM; actives 0.39% (n = 330,000);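 active means inhibition of 50% or more; inactive means inhibition below 50%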
TbMetRS inhib: blocks T. brucei methionyl-tRNA synthetase activity; actives 0.4% (n = 360,000); inhibition, % at 11.9 µM; AID 624268; purified T. brucei MetRS, ATP depletion, Kinase-Glo luminescence;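 active means inhibition above a per-plate cutoff of the control wells' mean inhibition plus 3 SD, cut at about 5.5% in these data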
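Dosing: 11.9 µM single point; system: parasite MetRS enzyme; technique: luminescence of leftover ATP; times: 15 min enzyme-compound preincubation, 2 h reaction, 10 min detection, 25 °C; replicates: each compound tested once; read-out basis: percent inhibition relative to median high and low control wells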
MC4R antag cAMP: human MC4R antagonism in cAMP assay | MC4R-expressing cells, MTII-stimulated cAMP, LANCE TR-FRET | actives 0.48% (n = 360,000) | inhibition, % at 6.5 µM | AID 540295 | P32245;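 active means inhibition above its plate's cutoff, the mean of tested wells on that plate plus 3 SD, cut at about 29% in these data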
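System – human MC4R-expressing U2OS cells · Also added – Melanotan II · Dosing – one concentration, 6.5 µM nominal · Timing – 30-min compound, 1-h challenge, 1-h detection, room temperature · Measured by – Eu-cAMP/anti-cAMP TR-FRET, emission 671 nm · Replicates – singlicate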
cAMP nonselect: counter-screen for MC4R antagonists: nonselective cAMP signaling inhibitors; shares compounds with MC4R antag cAMP; parental U2OS, forskolin cAMP, LANCE TR-FRET; inhibition, % at 6.5 µM; actives 26% (n = 1,600); AID 602193;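 active means mean inhibition over triplicates above the low-control well mean plus 3 SD, set per campaign, cut at about 13% in these data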;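 further: signal is single emission at 671 nm which falls as cellular cAMP rises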
MC4R cAMP antag: human MC4R cAMP antagonism confirmation. shares compounds with MC4R antag cAMP. MC4R-expressing cells, MTII-stimulated cAMP, TR-FRET. inhibition, % at 6.5 µM. actives 27% (n = 1,600); in the data active means inhibition above about 29%
A number is an active result. A selection: hits, their analogues and other compounds. The true share with any hit is near 2.5%.

Screening COC(=O)COc1ccc2cc(-c3ccc(OC)cc3)c(=O)oc2c1 returned MC4R ag barr inactive, Bfl-1 A1 inh inactive, NALP1 inh inactive, NLRP3 yeast inh inactive, TbMetRS inhib inactive, MC4R antag cAMP 39, cAMP nonselect 26 and MC4R cAMP antag 42.
`Clc1ccc(-c2nnc3n2CCCCS3)cc1` gave MC4R ag barr inactive, Bfl-1 A1 inh inactive, NALP1 inh inactive, NLRP3 yeast inh inactive, TbMetRS inhib inactive, MC4R antag cAMP 35, cAMP nonselect inactive and MC4R cAMP antag inactive.
Screening Cc1ccc(S(=O)(=O)N2CCCCC2)cc1NC(=O)COC(=O)CNC(=O)c1cc(Cl)cc([N+](=O)[O-])c1 returned MC4R ag barr inactive, Bfl-1 A1 inh inactive, NALP1 inh inactive, NLRP3 yeast inh inactive, TbMetRS inhib inactive, MC4R antag cAMP 31.2, cAMP nonselect inactive and MC4R cAMP antag inactive.
CC(CNC(=O)CN(C)CC(=O)Nc1ccccc1Br)c1ccccc1 (centres undefined) was read as MC4R ag barr inactive, NLRP3 yeast inh inactive, TbMetRS inhib inactive and MC4R antag cAMP inactive.
`Cc1ccc(S(=O)(=O)n2cccc2/C=C/[N+](=O)[O-])cc1` gave MC4R ag barr inactive, TbMetRS inhib inactive, MC4R antag cAMP 38.2, cAMP nonselect inactive and MC4R cAMP antag inactive.
For CC(C)c1ccc(/C=C(\c2nc3ccccc3[nH]2)S(=O)(=O)c2ccccc2)cc1 the results were MC4R ag barr inactive, Bfl-1 A1 inh inactive, NALP1 inh inactive, NLRP3 yeast inh inactive, TbMetRS inhib inactive and MC4R antag cAMP inactive.
Screening COc1ccccc1NS(=O)(=O)c1ccc2oc(SC3CCOC3=O)nc2c1 (centres undefined) returned MC4R ag barr inactive, Bfl-1 A1 inh inactive, NALP1 inh inactive, NLRP3 yeast inh inactive, TbMetRS inhib inactive, MC4R antag cAMP 44, cAMP nonselect 36 and MC4R cAMP antag 67.
For OCCC1CN(Cc2cccn2-c2ccccn2)CCN1C1CCCC1 (centres undefined) the results were MC4R ag barr inactive, Bfl-1 A1 inh inactive, NALP1 inh inactive, NLRP3 yeast inh inactive, TbMetRS inhib inactive and MC4R antag cAMP inactive.
For Cc1cccc(OCCCC(=O)Nc2ccc(N(C)C)cc2)c1 the results were MC4R ag barr inactive, Bfl-1 A1 inh inactive, NALP1 inh inactive, NLRP3 yeast inh inactive, TbMetRS inhib inactive and MC4R antag cAMP inactive.
For Cc1nn(-c2ccc(Br)cc2)c(=O)c2ccccc12 the results were MC4R ag barr inactive, Bfl-1 A1 inh inactive, NALP1 inh inactive, NLRP3 yeast inh inactive, TbMetRS inhib inactive and MC4R antag cAMP inactive.
Screening CCn1c(C)nc2cc(C(=O)N/N=C(\C)c3ccc(OC)cc3O)ccc21 returned MC4R ag barr inactive, NALP1 inh inactive, TbMetRS inhib inactive, MC4R antag cAMP 34, cAMP nonselect inactive and MC4R cAMP antag inactive.
`Cc1ccc(N2CC(C(=O)N/N=C/c3c(F)cccc3Cl)CC2=O)cc1` (centres undefined) gave MC4R ag barr inactive, Bfl-1 A1 inh inactive, NALP1 inh inactive, NLRP3 yeast inh inactive, TbMetRS inhib inactive and MC4R antag cAMP inactive.
For COc1ccc(NC(=O)COC(=O)C2CC(=O)N(c3ccc(C)cc3)C2)cc1 (centres undefined) the results were MC4R ag barr inactive, Bfl-1 A1 inh inactive, NALP1 inh inactive, NLRP3 yeast inh inactive, TbMetRS inhib inactive, MC4R antag cAMP 42, cAMP nonselect inactive and MC4R cAMP antag inactive.
